The list is not random: actives were taken first. Their share in the collection is about 0.51%.
Rce1 inhib – inhibitors of yeast Ras-converting enzyme | Q03530 | yeast membranes, quenched prenylated peptide cleavage fluorescence | calls only | hit rate 0.27% among 290,000 | AID 2563;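 active means fall in fluorescence gain of 50% or more versus controls, with final raw signal at or below 3038400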;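 further: plate controls were neutral control wells for no effect and wells lacking membranes for full effect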
Target sequence (Q03530 whole entry, looked up): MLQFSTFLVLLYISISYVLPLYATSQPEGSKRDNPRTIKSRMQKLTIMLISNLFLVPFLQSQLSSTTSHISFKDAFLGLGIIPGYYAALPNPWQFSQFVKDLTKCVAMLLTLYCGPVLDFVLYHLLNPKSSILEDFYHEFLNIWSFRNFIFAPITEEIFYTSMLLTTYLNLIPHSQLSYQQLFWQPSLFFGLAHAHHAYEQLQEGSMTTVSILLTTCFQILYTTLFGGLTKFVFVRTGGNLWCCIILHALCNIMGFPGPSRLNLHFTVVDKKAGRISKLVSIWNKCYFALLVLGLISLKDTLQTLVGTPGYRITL
aDG glyco act – alpha-DG glycosylation activation; Pro5-aDG cells, alpha-DG glycosylation AlphaScreen (IIH6); 0% Pro5, 100% B10-LARGE cell signal; activation, % at 10 µM; hit rate 0.22% among 360,000; AID 624168;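 active means activation of at least 8% versus controls, or a plate z-score of at least 8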;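 further: Pro5 are CHO cells carrying HIG-tagged alpha-DG that lacks glycosylation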
T cell modulator – T cell immune modulators affecting CD8 T cell-vesicle binding | hit rate 0.068% among 330,000 | AID 2052 | 2C CD8+ T cell-vesicle binding, flow cytometry; hits give low values | response (vesicle binding), % at 7 µM;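 active means response, share of CD8 T cells binding vesicles, and their 90th percentile fluorescence all below set limits, cut at about 80% in these data, passing the limit was not always enough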;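 further: values below 100% mean blocked vesicle binding to the CD8+ T cells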
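Material: 2C TCR transgenic mouse naive CD8+ T cells, MACS-purified. Also added: QL9-charged Drosophila Ld/ICAM-1/B7-1 vesicles. Timing: binding 1.5 h at 37 °C. Measured by: high-throughput flow cytometry with anti-B7-1 and anti-CD8 staining. Read-out: percent CD8+ FL2 mean versus row control. Controls: Unloaded micro-vesicles (low), QL9 vesicles with 0.7% DMSO (high).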
PolyA inhibitor – yeast polyadenylation inhibition. S. cerevisiae SKY197-pL101 polyadenylation reporter, beta-gal luminescence; efflux-impaired pdr1/pdr3 knockout yeast; score 100 = 6 SD above DMSO. activity score, % at 12 µM. hit rate 0.02% among 300,000;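 active means lowest replicate activity score at least 50, where 100 means six control SD above control mean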;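 further: yeast exposed to compound for 9 h at 30 °C; higher score means more reporter readthrough which indicates perturbed polyadenylation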
aDG glyco conf – confirmation of alpha dystroglycan glycosylation activators. shares compounds with aDG glyco act. Pro5-aDG cells, alpha-DG glycosylation, IIH6 AlphaLISA; scaled to LARGE-overexpressing B10 cells as 100%. activation, % at 10 µM (by protocol). hit rate 17% among 600. AID 651671;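 active means activation of at least 7% in one or more replicates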;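 further: cells exposed to compound for two days before detection; 0% = DMSO-treated Pro5 cells and 100% = DMSO-treated B10-LARGE cells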
Active calls of the source: *; i = inactive; nt = not tested or not shown; + = active, no number.

SMILES	Rce1 inhib	aDG glyco act	T cell modulator	PolyA inhibitor	others
O=C(COc1ccc2ccc(=O)oc2c1)N1CCC(C(=O)O)(c2ccccc2)CC1	+	-0.2	124.3	-7.1
CN1CC(C(=O)c2ccc(Cl)cc2)C(c2ccc(N(C)C)cc2)C1 (stereo not drawn)	i	-0.7	236.8	-0.9
Cc1c(C(=O)C(=O)N2CCC3(CC2)OCCO3)c2ccccc2n1C	i	-0.1	235.9	20.5
CN1C(=O)c2ccccc2NC(=O)[C@]12O[C@@H]2c1ccccc1	+	-0.1	329.8	-0.2
Cc1ccnc(-n2c(C)nc3ccccc3c2=O)c1	nt	7.8*	268.7	4.3	aDG glyco conf=0.6*
Cc1ccc(-c2cc(-c3ccc(C)cc3)[n+](-c3ccccc3)c(-c3ccc(C)cc3)c2)cc1	+	1.9	153.2	5.9
Cc1ccnc(-n2c(-c3ccco3)nc3ccccc3c2=O)c1	+	-0.1	833.6	0.7
c1ccc(CCCN2CCN(CCOC(c3ccccc3)c3ccccc3)CC2)cc1	+	0.2	470.3	-2.7
Cc1ccc(-c2cc(-c3ccccc3)cc(-c3ccccc3)[n+]2-c2ccccc2)cc1	+	0.5	461.7	-16.4
O=C1CC(=O)N(c2cccc(F)c2)C(=O)N1	i	0.1	184.4	0.4
O=C(COc1ccc(Br)cc1)N1CCN(Cc2ccc3c(c2)OCO3)CC1	i	0.1	0.0	1.2
CC(C)(O)C1C2OC(=O)C1C1(O)CC3OC34C(=O)OC2C14C (stereo not drawn)	nt	-0.1	nt	nt
COc1cc(/C=C/c2nc3ccccc3c(=O)n2-c2cccc(O)c2)ccc1O	i	-0.3	144.2	60.8*
CC(=O)c1cn(CCCOc2ccccc2)c2ccccc12	i	6.3*	167.6	-14.9	aDG glyco conf=0.1
Fc1ccc(C(OCCN2CCN(CCCc3ccccc3)CC2)c2ccc(F)cc2)cc1	i	0.7	503.4	-32.4
CCOc1cc(-c2nc3c(C)cccn3c2NCC2CCCO2)ccc1O (stereo not drawn)	+	-0.2	486.3	-7.4
C=Cn1ccnc1P(=S)(c1ccc(Cl)cc1)c1nccn1C=C	i	0.2	305.4	9.8
C=Cn1c(P(=S)(N2CCOCC2)N2CCOCC2)cc2c1CCCC2	i	-0.1	529.3	6.2
CN(C)c1ccc(-[n+]2c(-c3ccccc3)cc(-c3ccccc3)cc2-c2ccccc2)cc1	nt	-0.4	nt	-17.3
CCCN(CCC)C(=O)Cc1c(-c2ccc(Cl)cc2)nc2c(Cl)cc(Cl)cn12	nt	0.0	241.2	nt
O=[N+]([O-])c1cc(Cl)c(O)c(-[n+]2c(-c3ccccc3)cc(-c3ccccc3)cc2-c2ccccc2)c1	i	-0.1	162.4	-1.5
Cc1c(C)c2ccc(OCC(=O)N3CCC(C(=O)O)(c4ccccc4)CC3)cc2oc1=O	nt	0.1	200.0	2.1
COCCCn1c(N)c(C(=O)NCc2ccco2)c2nc3ccccc3nc21	+	nt	524.2	-5.4
CN(Cc1ccccc1)Cc1ccccc1OC(=O)N(C)C	i	58.0*	385.0	7.9	aDG glyco conf=0.3
COC(=O)C1=C(c2ccc(Cl)c(C(F)(F)F)c2)C[C@@H]2CC[C@H]1N2C(=O)NCCOc1ccc(OC)cc1	nt	0.8	604.3	nt
SMILES	Rce1 inhib	aDG glyco act	T cell modulator	PolyA inhibitor	others
CN1CC(C(=O)c2ccc(Cl)cc2)C(c2ccc(Cl)cc2Cl)C1 (stereo not drawn)	+	0.0	666.7	-11.7
CCOC(=O)CNC(=O)N1Cc2cc(N3CCOCC3)ccc2-n2nncc2C1	nt	-0.2	nt	nt
Cc1ccc(-c2nc3ccc(C)cn3c2CC(=O)N(C)C)cc1	+	0.3	213.1	19.7
Cc1nccc2c1[nH]c1ccccc12	+	0.0	210.0	-15.3
c1ccc(-c2cc(-c3ccccc3)[n+](-c3ccccc3)c(-c3ccccc3)c2)cc1	i	0.3	203.2	-2.9
O=C(C(=O)N1CCOCC1)c1cn(CCCOc2ccccc2)c2ccccc12	i	-0.1	275.9	15.8
Cc1oc(-c2cccs2)nc1CSCC(=O)N1CCC2(CC1)OCCO2	+	0.1	541.6	21.7
Cc1nn(CC(C)C)c(Cl)c1C(=O)NC1CCC(C)CC1 (stereo not drawn)	i	0.0	573.4	-9.4
O=[N+]([O-])c1ccc(C[n+]2c(-c3ccccc3)cc(-c3ccccc3)cc2-c2ccccc2)cc1	+	-0.3	451.6	-11.5
